Bioassay records as filed in PubChem BioAssay.
Jurkat NFkB inh – inhibitors of induced NF-kB luciferase reporter, primary screen, TCR NF-kB activation inhibitor project, cell-based, luminescence, uHTS; Jurkat, PMA/ionomycin-induced NF-kB luciferase reporter; inhibition, % at 4 µM; 0.53% of 330,000 active; AID 435003, 2010; in the data active = inhibition above about 50%
697 NFkB inh – inhibitors of PMA/ionomycin-induced NF-kB reporter, 697 cells, primary screen, B-cell NF-kB inhibitor project, cell-based, luminescence, uHTS | 697 B-cell NF-kB luciferase reporter, 16 h | inhibition, % at 4 µM | 0.33% of 330,000 active | AID 435022, 2010; in the data active = inhibition above about 35%
IMP-1 inhibitor – IMP-1 metallo-beta-lactamase inhibitors, primary screen, biochemical, epi-absorbance readout, Pseudomonas aeruginosa enzyme; metallo-beta-lactamase IMP-1 (Pseudomonas aeruginosa); purified IMP-1, nitrocefin hydrolysis, epi-absorbance fluorescence; inhibition, % at 5.6 µM; 0.45% of 290,000 active;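 active = inhibition above the mean plus 3 SD of all compounds in the same screening run, cut at about 4.5% in these data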;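 also: 0% = IMP-1 with DMSO and 100% = DMSO wells lacking enzyme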
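System – purified recombinant IMP-1 beta-lactamase · Input – IMP-1 dispensed at 0.2 nM · Timing – 15 min preincubation plus 25 min reaction at 25 °C · Signal – Epi-absorbance fluorescence, 480 nm excitation, 530 nm emission · Measure – percent IMP-1 inhibition derived from blank-referenced optical density · Controls – Enzyme-plus-DMSO low control, enzyme-free DMSO high control · Replication – singlicate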
aSyn UTR inh – MLPCN primary screen, SNCA 5' untranslated region; inhibition, % (tested at 7.5 µM); 0.82% of 300,000 active; alpha-synuclein 5'UTR reporter, inhibitor activity; AID 1813, 2009; in the data active = inhibition above about 60%;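 also: H4 neuroglioblastoma cells stably carrying SNCA 5'UTR luciferase fusion; 0% = DMSO wells and 100% = positive control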
Mdm2-MdmX inh – inhibitors of human Mdm2-MdmX association, primary screen, cell-based, luminescence, split luciferase, SaOS-2, uHTS; Protein Mdm4 (Homo sapiens) + E3 ubiquitin-protein ligase Mdm2 (Homo sapiens), …; SaOS-2 split-luciferase Mdm2/MdmX complementation; inhibition, % at 8 µM; 3% of 330,000 active;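 active = inhibition of at least 50% at 8 µM in the primary screen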
Target sequence (O15151 whole entry, looked up): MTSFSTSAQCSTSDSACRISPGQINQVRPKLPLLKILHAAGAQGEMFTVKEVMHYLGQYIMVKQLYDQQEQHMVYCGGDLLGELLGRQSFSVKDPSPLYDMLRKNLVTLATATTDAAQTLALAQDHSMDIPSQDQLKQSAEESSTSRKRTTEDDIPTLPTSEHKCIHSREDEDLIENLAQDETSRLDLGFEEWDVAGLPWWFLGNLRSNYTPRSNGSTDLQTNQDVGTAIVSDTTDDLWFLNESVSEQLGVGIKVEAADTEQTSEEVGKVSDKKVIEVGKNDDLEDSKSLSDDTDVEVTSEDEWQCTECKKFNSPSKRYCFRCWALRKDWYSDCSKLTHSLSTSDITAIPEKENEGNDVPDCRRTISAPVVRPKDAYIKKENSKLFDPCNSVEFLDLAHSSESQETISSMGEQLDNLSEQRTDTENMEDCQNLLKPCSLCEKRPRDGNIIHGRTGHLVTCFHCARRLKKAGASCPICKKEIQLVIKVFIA
Target sequence (Q00987 whole entry, looked up): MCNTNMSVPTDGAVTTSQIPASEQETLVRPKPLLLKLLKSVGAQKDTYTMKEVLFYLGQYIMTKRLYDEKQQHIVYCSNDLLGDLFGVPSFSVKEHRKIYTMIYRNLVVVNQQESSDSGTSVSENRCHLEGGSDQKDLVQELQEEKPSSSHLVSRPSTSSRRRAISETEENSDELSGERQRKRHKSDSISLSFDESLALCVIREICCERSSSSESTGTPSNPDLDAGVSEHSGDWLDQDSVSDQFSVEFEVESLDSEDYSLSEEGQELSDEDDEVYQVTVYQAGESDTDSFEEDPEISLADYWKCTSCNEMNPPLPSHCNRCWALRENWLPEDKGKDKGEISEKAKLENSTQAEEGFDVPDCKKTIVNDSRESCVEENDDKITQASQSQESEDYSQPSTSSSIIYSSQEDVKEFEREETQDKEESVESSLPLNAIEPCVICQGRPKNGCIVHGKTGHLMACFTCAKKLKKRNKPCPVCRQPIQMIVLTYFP
VIM-2 inh – VIM-2 metallo-beta-lactamase inhibitors, primary screen, biochemical, epi-absorbance readout, Pseudomonas aeruginosa enzyme | purified VIM-2, nitrocefin hydrolysis, epi-absorbance fluorescence | inhibition, % at 5.6 µM | 0.89% of 290,000 active | AID 1527, 2009;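 active = inhibition above the mean of all tested compounds plus 3 SD, cutoff set per screening run, cut at about 7.5% in these data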;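 also: red hydrolysis product quenches plate fluorescence so inhibitors raise well fluorescence; 0% = enzyme with DMSO and 100% = DMSO without enzyme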
* hit, by the source's call; x = no result given. Compounds with a hit are over-represented: about 4.7% of the library has one in this group of screens.

SMILES | Jurkat NFkB inh | 697 NFkB inh | IMP-1 inhibitor | aSyn UTR inh | Mdm2-MdmX inh | VIM-2 inh
CCCCCCC(=O)NN1CCN(C)CC1 | -7 | 0 | 8.0* | 26 | 19 | -4
Cc1ccc(Cl)c2c1=NC(=O)C=2c1[nH]c(=S)[nH]c1O | 5 | -13 | 6.4* | -3 | 11 | 2
COc1ccc(/C(N)=N/O)c(OC)c1 | 2 | 7 | -4 | 30 | -13 | -3
Cc1c(OCC(=O)N2C[C@H]3C[C@@H](C2)c2cccc(=O)n2C3)ccc2c3c(c(=O)oc12)CCC3 | 11 | 31 | -2 | -20 | 36 | 12*
O=C(Nc1cccc(O)c1)c1c(O)c2ccccc2[nH]c1=O | -99 | -219 | -4 | -92 | -149 | -3
O=C(COc1cc2oc(=O)c3c(c2cc1Cl)CCC3)N1C[C@H]2C[C@@H](C1)c1cccc(=O)n1C2 | 4 | 13 | 0 | -2 | 12 | 11*
Nc1ccc(CCS(N)(=O)=O)cc1 | 7 | 4 | -1 | 4 | 5 | -1
COc1ccc(Cl)cc1NC(=O)CN(C)C(=O)CCSc1ccc(C)cc1 | 1 | 9 | x | x | 36 | x
COc1cc(/C=N/NC(=O)CNc2n[nH]c(=O)[nH]c2=O)ccc1OCc1ccccc1 | -32 | 3 | -1 | -75 | -12 | -1
COc1ccccc1NC(=O)NCc1ccc(C)n1C | 8 | 6 | 2 | -7 | -12 | 11*
Cc1cccc(N2CCN(CC(=O)Nc3ccc(S(=O)(=O)N4CCOCC4)cc3)CC2)c1C | 27 | -61 | 4.5* | -7 | 10 | 2
CCOc1ccc(C(=O)N(CC(=O)Nc2cccc(C)c2C)CC2CCCO2)cc1OC (stereo unspecified) | -3 | -4 | x | x | 14 | x
O=C(NC12CC3CC(CC(C3)C1)C2)OCCNC1CCCCC1 | -7 | 1 | 4.5* | -8 | 31 | 0
Cc1noc(C)c1CSc1nnc2c(C)cc3ccccc3n12 | x | x | -1 | x | x | 0
Cc1ccc(O)c(N=NC2=C(O)CC(C)(C)CC2=O)c1 | -21 | -67 | -6 | 65* | 47 | -7
O=C(N[C@@H](Cc1ccccc1)C(=O)N1CCN(S(=O)(=O)c2ccc(F)cc2)CC1)c1ccco1 | 2 | -10 | x | x | -1 | x
NC(=O)c1c(NC(=O)C2CC=CCC2C(=O)O)sc2c1CCCCC2 (stereo unspecified) | 14 | 23 | 5.7* | -2 | 10 | -1
Cc1noc(C)c1COc1ccccc1C(=O)N1CCN(c2cccc(Cl)c2)CC1 | 46 | -31 | x | x | 40 | x
Cc1cc(C)n2c(Br)c(CSc3nc4ccccc4o3)nc2n1 | -30 | -68 | 2 | -87 | -12 | 9.9*
COc1ccc2c(CC(=O)OCC(=O)c3ccc(F)cc3)coc2c1 | -12 | -18 | 5.3* | x | -5 | -2
CCOC(=O)c1c(C)[nH]c(N=Nc2ccccc2)c1C | -97 | -80 | 0 | -143 | -116 | -6
O=C(C[C@@H]1C/C=C\C[C@H](Cc2ccc(F)cc2)C(=O)OC[C@@H]2CCCN2C1=O)N[C@H](CO)Cc1ccccc1 | -13 | -33 | x | x | -13 | x
Cc1ccccc1Cn1cc(NC(=O)c2noc(C(C)C)c2[N+](=O)[O-])cn1 | 3 | -2 | -2 | 106* | -1 | -2
Oc1cc(Nc2ccncc2)cc2cccnc12 | 33 | 6 | x | x | 38 | x
CCCCCCC(=O)Nc1nc(C)c(-c2csc(Nc3cc(OC)ccc3OC)n2)s1 | 1 | 12 | 10* | 29 | 39 | -2
SMILES | Jurkat NFkB inh | 697 NFkB inh | IMP-1 inhibitor | aSyn UTR inh | Mdm2-MdmX inh | VIM-2 inh
O=C(CSc1nnc(-c2ccc(Br)cc2)o1)Nc1cccc2ccccc12 | -15 | -13 | -1 | x | -13 | -4
N#Cc1ccc(CN2CCN(C(=O)CNS(=O)(=O)c3ccc4c(c3)OCCCO4)CC2)cc1 | -2 | 8 | x | x | 9 | x
Cc1nnc(NC(=O)c2ccc(F)c(S(=O)(=O)N3CCCCC3)c2)s1 | 18 | 4 | -1 | -17 | 1 | 0
O=C1C(Nc2ccc(O)cc2)=C/C(=N/S(=O)(=O)c2cccs2)c2ccccc21 | x | x | -4 | 114* | x | 0
CCOc1cccc(/C=N/NC(=S)Nc2cc(S(=O)(=O)N3CCOCC3)ccc2N2CCOCC2)c1O | 14 | -67 | -3 | 81* | 49 | 0
Cc1ccc(OCC(=O)N/N=C2/SCC(=O)N2Cc2ccccc2)cc1 | -4 | -11 | 0 | 25 | 9 | -4
Cn1nc(C(=O)Nc2ccc3c(c2)OCCO3)c2ccccc2c1=O | -22 | -4 | x | x | 12 | x
